Assay results as given in ChEMBL document CHEMBL1141572, “N-substituted 3-acetyltetramic acid derivatives as antibacterial agents” (J Med Chem, 2008).
≈ marks a conversion by molar mass, not a printed value. Calls of active or inactive are those of the source. The calls are words filed in the database; no cut-off is given here.

What was measured:
Bacillus subtilis = assay: Antibacterial activity against Bacillus subtilis ATCC 23857 by microbroth dilution method; format: functional
Cutibacterium acnes = assay: Antibacterial activity against Propionibacterium acnes ATCC 6919 by micro-broth dilution method; format: functional
Enterococcus faecalis = assay: Antibacterial activity against Enterococcus faecalis ATCC 33186 by microbroth dilution method; format: functional
Streptococcus pneumoniae = assay: Antibacterial activity against Streptococcus pneumoniae DAW30 by micro-broth dilution method; format: functional
Staphylococcus aureus [1] = assay: Antibacterial activity against methicillin-resistant Staphylococcus aureus ATCC 33591 by micro-broth dilution method; format: functional
Bacillus anthracis = assay: Antibacterial activity against Bacillus anthracis Sterne 34F2 by micro-broth dilution method; format: functional
Escherichia coli = assay: Antibacterial activity against Escherichia coli by micro-broth dilution method; format: functional
Staphylococcus aureus [2] = assay: Antibacterial activity against methicillin-sensitive Staphylococcus aureus 8325 ATCC 35556 by micro-broth dilution method; format: functional
Streptococcus pyogenes = assay: Antibacterial activity against Streptococcus pyogenes ATCC 700294 by micro-broth dilution method; format: functional
Vero = assay: Cytotoxicity against african green monkey Vero cells after 72 hrs by MTT proliferation assay; format: cell-based; settings: Chlorocebus sabaeus
Method in brief: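 IC50 is taken as the concentration that lowers Vero kidney cell viability by 50%.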

[3] = system: Mycobacterium tuberculosis; assay: Antimycobacterial activity against Mycobacterium tuberculosis H37Rv after 7 days by micro-broth dilution method; format: functional; settings: for MIC: 168 h
Pseudomonas aeruginosa = assay: Antibacterial activity against Pseudomonas aeruginosa by micro-broth dilution method; format: functional
[4] = Selectivity index, ratio of IC50 for african green monkey Vero cells to MIC for methicillin- sensitive Staphylococcus aureus 8325 ATCC 35556; format: functional
Method in brief: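 Selectivity index is calculated as the Vero cell cytotoxic IC50 divided by the MIC against the wild-type, drug-sensitive, methicillin-sensitive S. aureus 8325 (ATCC 35556).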

| SMILES | MIC (Bacillus subtilis) [µg/mL] | MIC (Cutibacterium acnes) [µg/mL] | MIC (Enterococcus faecalis) [µg/mL] | MIC (Streptococcus pneumoniae) [µg/mL] | MIC (Staphylococcus aureus [1]) [µg/mL] | MIC (Bacillus anthracis) [µg/mL] | MIC (Escherichia coli) [µg/mL] | MIC (Staphylococcus aureus [2]) [µg/mL] | MIC (Streptococcus pyogenes) [µg/mL] | IC50 (Vero) [µg/mL] | MIC [3] [µg/mL] | MIC (Pseudomonas aeruginosa) [µg/mL] | Ratio [4] | also measured |
| --- | --- | --- | --- | --- | --- | --- | --- | --- | --- | --- | --- | --- | --- | --- |
| C/C(O)=C1\C(=O)[C@H](CC(C)C)N(Cc2ccc(F)cc2)C1=O | 25 (≈ 81.9 µM) | 6.25 (≈ 20.5 µM) | 50 (≈ 164 µM) | 50 (≈ 164 µM) | 25 (≈ 81.9 µM) | 12.5 (≈ 40.9 µM) | > 200 | 12.5 (≈ 40.9 µM) | 100 (≈ 327 µM) | 27.8 (≈ 91 µM) | 100 (≈ 327 µM) | > 200 | 2.2 | – |
| C/C(O)=C1\C(=O)[C@@H](Cc2ccccc2)N(Cc2ccccc2)C1=O | 25 (≈ 77.8 µM) | 25 (≈ 77.8 µM) | 100 (≈ 311 µM) | 50 (≈ 156 µM) | 25 (≈ 77.8 µM) | 25 (≈ 77.8 µM) | > 200 | 25 (≈ 77.8 µM) | 200 (≈ 622 µM) | 80.6 (≈ 251 µM) | > 200 | > 200 | 3.2 | – |
| COc1cccc(CN2C(=O)/C(=C(/C)O)C(=O)[C@@H]2CC(C)C)c1 | 25 (≈ 78.8 µM) | 12.5 (≈ 39.4 µM) | 100 (≈ 315 µM) | 50 (≈ 158 µM) | 25 (≈ 78.8 µM) | 25 (≈ 78.8 µM) | > 200 | 12.5 (≈ 39.4 µM) | 200 (≈ 630 µM) | 40 (≈ 126 µM) | 100 (≈ 315 µM) | > 200 | 3.2 | – |
| CCC(C)[C@H]1C(=O)/C(=C(\C)O)C(=O)N1Cc1ccccc1 (stereo partly specified) | 25 (≈ 87 µM) | 6.25 (≈ 21.7 µM) | 6.25 (≈ 21.7 µM) | 50 (≈ 174 µM) | 6.25 (≈ 21.7 µM) | 3.12 (≈ 10.9 µM) | > 200 | 6.25 (≈ 21.7 µM) | > 200 | 26.3 (≈ 91.5 µM) | 50 (≈ 174 µM) | > 200 | 4.2 | – |
| CCCCCCCCCCN1C(=O)/C(=C(/C)O)C(=O)[C@@H]1C(C)C | 0.4 (≈ 1.24 µM) | 0.4 (≈ 1.24 µM) | 0.8 (≈ 2.47 µM) | 6.25 (≈ 19.3 µM) | 0.8 (≈ 2.47 µM) | 0.8 (≈ 2.47 µM) | > 200 | 0.8 (≈ 2.47 µM) | 25 (≈ 77.3 µM) | 7 (≈ 21.6 µM) | 12.5 (≈ 38.6 µM) | > 200 | 8.8 | – |
| CC(C)C[C@H]1C(O)=C(C#N)C(=O)N1Cc1ccc(F)cc1 | – | – | – | – | – | – | > 200 | – | – | – | – | > 200 | – | Activity (Bacillus subtilis): inactive; Activity (Cutibacterium acnes): inactive; Activity (Enterococcus faecalis): inactive; Activity (Streptococcus pneumoniae): inactive; Activity (Staphylococcus aureus [1]): inactive; Activity (Bacillus anthracis): inactive; Activity (Staphylococcus aureus [2]): inactive; Activity (Streptococcus pyogenes): inactive; Activity [3]: inactive |
| CCCCN1C(=O)/C(=C(/C)O)C(=O)[C@@H]1CC(C)C | 6.25 (≈ 24.7 µM) | 0.8 (≈ 3.16 µM) | 1.6 (≈ 6.32 µM) | 100 (≈ 395 µM) | 6.25 (≈ 24.7 µM) | 12.5 (≈ 49.3 µM) | > 200 | 3.12 (≈ 12.3 µM) | > 200 | 254 (≈ 1000 µM) | 100 (≈ 395 µM) | > 200 | 81.4 | – |
| CC(C)=CCCC(C)CCN1C(=O)/C(=C(/C)O)C(=O)[C@@H]1CC(C)C (stereo partly specified) | 0.8 (≈ 2.38 µM) | 0.4 (≈ 1.19 µM) | 0.8 (≈ 2.38 µM) | 3.25 (≈ 9.69 µM) | 0.8 (≈ 2.38 µM) | 0.4 (≈ 1.19 µM) | > 200 | 0.4 (≈ 1.19 µM) | 25 (≈ 74.5 µM) | 7.3 (≈ 21.8 µM) | 200 (≈ 596 µM) | > 200 | 18.3 | – |
| C/C(O)=C1\C(=O)[C@H](CC(C)C)N(Cc2ccc(-c3ccccc3)cc2)C1=O | 0.4 (≈ 1.1 µM) | 0.2 (≈ 0.55 µM) | 0.8 (≈ 2.2 µM) | 12.5 (≈ 34.4 µM) | 0.8 (≈ 2.2 µM) | 0.4 (≈ 1.1 µM) | > 200 | 0.2 (≈ 0.55 µM) | 25 (≈ 68.8 µM) | 19.7 (≈ 54.2 µM) | 50 (≈ 138 µM) | > 200 | 98.5 | – |
| C/C(O)=C1\C(=O)[C@H](CC(C)C)N(CC2=CCC3CC2C3(C)C)C1=O (stereo partly specified) | 1.6 (≈ 4.83 µM) | 0.8 (≈ 2.41 µM) | 1.6 (≈ 4.83 µM) | 50 (≈ 151 µM) | 1.6 (≈ 4.83 µM) | 0.8 (≈ 2.41 µM) | > 200 | 1.6 (≈ 4.83 µM) | 25 (≈ 75.4 µM) | 35.4 (≈ 107 µM) | 100 (≈ 302 µM) | > 200 | 22.1 | – |
| CCCCCCCCCCN1C(=O)C(C#N)=C(O)[C@@H]1CC(C)C | – | – | – | – | – | – | > 200 | – | – | – | 3.12 (≈ 9.74 µM) | > 200 | – | – |
